Measured values taken from PubChem BioAssay AID602299 (The Scripps Research Institute Molecular Screening Center, 2012).
Activity calls are given as the source filed them.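 The calls were made as follows: active = inhibition of 50% or more of probe labeling of the enzyme band; inactive = inhibition below 50%.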

Biological target: Diacylglycerol lipase-beta (Mus musculus) (UniProt Q91WC9)
Assay: blocking of probe labeling on DAGLb – biochemical, gel-based fluorescence, overexpressed mouse, set 2, late-stage follow-up (AID 602299)
Conditions: HEK293T membrane overexpressed mouse DAGLb, gel ABPP fluorescence; at 10 µM; active compounds read high
Summary of the method: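 Material: membrane proteome of HEK293T cells transiently overexpressing mouse DAGLb; input: 0.3 mg/mL membrane protein; reagent: HT-01 probe, 1 µM; controls: DMSO-only high, gel background low; signal: reducing SDS-PAGE with in-gel fluorescence; times: 30 min compound pre-incubation then 30 min probe labeling, 37 °C; read-out basis: % inhibition from band optical density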

Diacylglycerol lipase-beta (Mus musculus), sequence (Q91WC9 whole entry, looked up): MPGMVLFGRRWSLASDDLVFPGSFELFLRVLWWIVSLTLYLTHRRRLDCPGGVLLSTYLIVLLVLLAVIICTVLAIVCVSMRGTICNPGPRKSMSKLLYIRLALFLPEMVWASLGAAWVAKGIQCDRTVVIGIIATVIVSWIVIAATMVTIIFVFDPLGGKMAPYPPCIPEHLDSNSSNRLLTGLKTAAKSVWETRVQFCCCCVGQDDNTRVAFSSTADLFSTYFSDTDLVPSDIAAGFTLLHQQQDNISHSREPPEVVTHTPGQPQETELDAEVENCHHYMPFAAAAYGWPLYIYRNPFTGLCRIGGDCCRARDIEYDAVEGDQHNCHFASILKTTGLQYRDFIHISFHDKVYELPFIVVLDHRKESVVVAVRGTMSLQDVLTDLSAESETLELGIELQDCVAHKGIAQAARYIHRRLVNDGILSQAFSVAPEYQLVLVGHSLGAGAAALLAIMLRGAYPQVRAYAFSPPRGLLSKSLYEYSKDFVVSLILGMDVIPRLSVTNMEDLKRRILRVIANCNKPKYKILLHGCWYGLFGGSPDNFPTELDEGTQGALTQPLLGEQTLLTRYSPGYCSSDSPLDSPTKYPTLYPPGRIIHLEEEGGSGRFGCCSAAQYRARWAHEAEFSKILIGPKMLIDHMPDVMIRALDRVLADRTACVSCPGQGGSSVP

Structure (SMILES)	inhibition
COc1ccccc1-c1ccc(-c2cn(C(=O)N3CCCCC3CCc3ccccc3)nn2)cc1 (stereo not drawn)	69%
O=C(N1CCCCC1c1ccccc1)n1cc(-c2ccc(-c3ccccc3)cc2)nn1 (stereo not drawn)	50%
O=C(N1CCCCC1CCc1ccccc1)n1cc(-c2ccc(-c3ccccc3)cc2)nn1 (stereo not drawn)	59%
COc1ccc(-c2ccc(-c3cn(C(=O)N4CCCCC4c4ccccc4)nn3)cc2)cc1 (stereo not drawn)	11% (inactive)
O=C(N1CCCCC1c1ccccc1)n1cc(C(O)(c2ccccc2)c2ccccc2)nn1 (stereo not drawn)	39% (inactive)
COc1ccccc1-c1ccc(-c2cn(C(=O)N3CCCCC3c3ccccc3)nn2)cc1 (stereo not drawn)	64%
COc1ccccc1-c1ccc(-c2cn(C(=O)N3CCCC(Cc4ccccc4)C3)nn2)cc1 (stereo not drawn)	99%
COc1ccccc1-c1ccc(-c2cn(C(=O)N3CCC(Cc4ccccc4)CC3)nn2)cc1	98%
